Test results reported in ChEMBL document CHEMBL3576855, “Spongosine production by a Vibrio harveyi strain associated with the sponge Tectitethya crypta” (J Nat Prod, 2015).
Activity calls are given as the source filed them. The calls are words filed in the database; no cut-off is given here.

Key:
RAW264.7 [1] = assay: Cytotoxicity against mouse RAW264.7 cells assessed as cell viability after 48 hrs by MTT assay; format: cell-based; details: raw264.7, 48 h
RAW264.7 [2] = assay: Antiinflammatory activity in mouse RAW264.7 cells assessed as inhibition of LPS-stimulated nitric oxide production up to 30 ug/ml after 24 hrs by Colorimetry based Griess assay; format: functional, cell-based
How it was run: (§1)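 RAW 264.7 murine macrophages were pretreated with the nucleosides for 1 h at 0.1, 0.3, 1.0, 3.0, 10 and 30 μg/mL, with n = 6 wells per concentration. LPS (3 μg/mL) was then added and cells incubated 24 h. Nitrite was measured with Griess stain and expressed as percent reduction versus the LPS control. Significance was tested by ANOVA with Dunnett's test.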

RAW264.7 [3] = assay: Antiinflammatory activity in mouse RAW264.7 cells assessed as inhibition of LPS-stimulated nitric oxide production at 3 ug/ml after 24 hrs by Colorimetry based Griess assay; format: functional; details: RAW264.7, 24 h; how it was run: as §1

Compound	Activity (RAW264.7 [1])	inhibition (RAW264.7 [2])	inhibition at 3 µg/mL (RAW264.7 [3]) [%]
COc1nc(N)c2[nH]cnc2n1	Non-toxic	–	–
Nc1nc(O)c2ncn([C@H]3C[C@H](O)[C@@H](CO)O3)c2n1	–	Active	–
Nc1nc2c(ncn2[C@H]2C[C@H](O)[C@@H](CO)O2)c(=O)[nH]1 [DEOXYGUANOSINE]	Non-toxic	–	–
COc1nc(N)c2nc[nH]c2n1	–	Active	–
Nc1nc2c([nH]c(=O)n2[C@H]2C[C@H](O)[C@@H](CO)O2)c(=O)[nH]1	–	Active	–
COc1nc(N)c2ncn([C@H]3C[C@H](O)[C@@H](CO)O3)c2n1	Non-toxic	Active	–
Nc1nc2c(nc(O)n2[C@H]2C[C@H](O)[C@@H](CO)O2)c(=O)[nH]1	Non-toxic	–	–
Cc1cn([C@@H]2O[C@H](CO)[C@@H](O)[C@@H]2O)c(=O)[nH]c1=O	Non-toxic	Active	–
COc1nc(N)c2ncn([C@@H]3O[C@H](CO)[C@@H](O)[C@H]3O)c2n1 [BVT.115959]	Non-toxic	–	60
